Measured values: the RNAGym collection of RNA variant scans (doi:10.1126/science.aae0568)
Fewer inactive variants are shown than the library holds.

B1: tRNA (parent)
chain: GUUCCGUUGGCGUAAUGGUAACGCGUCUCCCUCCUAAGGAGAAGACUGCGGGUUCGAGUCCCGUACGGAACG

Variants of: B1
Test: yeast fitness relative to wild type (ratio to wild type); higher = fitter; tRNA-Arg(CCU), competitive growth, 37 C, YPD
Outline: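 The tRNA-Arg(CCU) gene variants were made by chemical synthesis with a 3% per-site mutation rate at 69 sites and inserted at the native genomic locus of Saccharomyces cerevisiae. After pooling, the strains were competed in YPD at 37°C for 24 hours in six parallel replicates. Gene amplicons from the start population and each end population were read by 100-nucleotide paired-end sequencing, and Darwinian fitness relative to wild type was taken from genotype frequency changes. Genotypes needed ≥ 100 starting reads, and estimates < 0.5 were set to 0.5.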

Row | Variant | yeast fitness
1 | A37C A43C A70U | 0.622
2 | A37C A43C C66A | ≤ 0.5
3 | A37C A43C U59A A69G | ≤ 0.5
4 | A37C A43U A69U | 0.738
5 | A37C A43U G52A C62A C66A | ≤ 0.5
6 | A37C A43U G63A | 0.666
7 | A37C A45U | 0.695
8 | A37C A45U C61U | 0.545
9 | A37C A45U G52C | ≤ 0.5
10 | A37C A45U G67C G68A | ≤ 0.5
11 | A37C A45U G68C | ≤ 0.5
12 | A37C A57C | 0.543
13 | A37C A57G | 0.665
14 | A37C A57U A65U | 0.637
15 | A37C A57U U59C | ≤ 0.5
16 | A37C A65G | 0.94
17 | A37C A69C | 0.865
18 | A37C A69U | 1.03
19 | A37C A70C | 0.968
20 | A37C A70U | 0.752
21 | A37C C46G | 0.947
22 | A37C C46G C49G | 0.568
23 | A37C C46G C60A C66U | ≤ 0.5
24 | A37C C46G C62U | 0.872

Row | Variant | yeast fitness
25 | A37C C46G C62U A69U | 0.673
26 | A37C C46U A65C | 0.638
27 | A37C C46U A65C G68A | ≤ 0.5
28 | A37C C46U U53C | ≤ 0.5
29 | A37C C49A | 0.651
30 | A37C C49G A57C | ≤ 0.5
31 | A37C C49G A70C | ≤ 0.5
32 | A37C C49U C55A C60A | ≤ 0.5
33 | A37C C55A A65C | 0.603
34 | A37C C55A C60G G63C | ≤ 0.5
35 | A37C C55G | 0.607
36 | A37C C55G A69C | ≤ 0.5
37 | A37C C60U A70C | 0.546
38 | A37C C60U G67A | 0.522
39 | A37C C61G | 0.584
40 | A37C C61U | 0.681
41 | A37C C62A | 0.874
42 | A37C C66A | 0.659
43 | A37C G38A C66U | 0.587
44 | A37C G39A C60G C66A | ≤ 0.5
45 | A37C G39C | 0.534
46 | A37C G44C | 0.758
47 | A37C G44C G52C G58A | ≤ 0.5
48 | A37C G48A | 0.779

Row | Variant | yeast fitness
49 | A37C G48C | 0.751
50 | A37C G50C | 0.551
51 | A37C G51A | 0.605
52 | A37C G51A U53C C62A | ≤ 0.5
53 | A37C G52A U53A | 0.566
54 | A37C G56A G68U | 0.602
55 | A37C G63C A69C | ≤ 0.5
56 | A37C G67U | 0.828
57 | A37C G68C | 0.764
58 | A37C U47A G58A | ≤ 0.5
59 | A37C U47C G51A | ≤ 0.5
60 | A37C U47C G51A G67A | ≤ 0.5
61 | A37C U47G | 0.573
62 | A37C U59C | 0.699
63 | A37C U64A | 0.729
64 | A37G A40C | 0.685
65 | A37G A40G | 0.912
66 | A37G A40G C49U | 0.501
67 | A37G A40U A65G | 0.571
68 | A37G A42C | 0.806
69 | A37G A42C A65U A69C | ≤ 0.5
70 | A37G A42G C49A | ≤ 0.5
71 | A37G A42U C62A A65C | ≤ 0.5
72 | A37G A42U G48C C49U A65G | ≤ 0.5

Row | Variant | yeast fitness
73 | A37G A43G | 0.734
74 | A37G A43U A65C | 0.627
75 | A37G A57G | 0.87
76 | A37G A57G U64C | ≤ 0.5
77 | A37G A57U | 0.55
78 | A37G A65G | 0.695
79 | A37G A65U | 0.598
80 | A37G A69C | 0.97
81 | A37G A70U | 0.741
82 | A37G C46G G56A | 0.624
83 | A37G C46U C62G | 0.533
84 | A37G C49A G56A | 0.607
85 | A37G C49G C55U G56C G68A | ≤ 0.5
86 | A37G C49U | 0.819
87 | A37G C55A G67A | ≤ 0.5
88 | A37G C55G U64C | 0.633
89 | A37G C55U | 0.519
90 | A37G C55U G63A | ≤ 0.5
91 | A37G C60U A70U | ≤ 0.5
92 | A37G C61U | 0.785
93 | A37G C62A | 0.582
94 | A37G C66A | 0.63
95 | A37G G39A | 0.638
96 | A37G G39A A45C | 0.635

Row | Variant | yeast fitness
97 | A37G G39A C46G U53C C62U A69C | ≤ 0.5
98 | A37G G39A C62U G63A | ≤ 0.5
99 | A37G G41A G50A | ≤ 0.5
100 | A37G G44A | 0.73
101 | A37G G44A A65C | 0.561
102 | A37G G44A A69U | 0.525
103 | A37G G44A C66U | 0.731
104 | A37G G44A U64G | ≤ 0.5
105 | A37G G44C | 0.809
106 | A37G G48A | 0.768
107 | A37G G48C C49U C60A A65U | ≤ 0.5
108 | A37G G50A | 0.842
109 | A37G G51C A70U | ≤ 0.5
110 | A37G G52C A70U | 0.552
111 | A37G G56C A69C | ≤ 0.5
112 | A37G G67C | 0.79
113 | A37G U47A C60A | ≤ 0.5
114 | A37G U47C | 0.744
115 | A37G U47G G52A | ≤ 0.5
116 | A37G U53C | 0.553
117 | A37G U53G | ≤ 0.5
118 | A37G U54A | ≤ 0.5
119 | A37G U54C | 0.674
120 | A37G U54C A65U | ≤ 0.5

Row | Variant | yeast fitness
121 | A37G U59G | 0.75
122 | A37U A40C | 0.776
123 | A37U A40C G51C C66A | ≤ 0.5
124 | A37U A40U | 0.72
125 | A37U A42C | 0.698
126 | A37U A42C A69C | ≤ 0.5
127 | A37U A42C G48C A70U | ≤ 0.5
128 | A37U A42G | 0.588
129 | A37U A42U A65C | ≤ 0.5
130 | A37U A45C C46A | 0.598
131 | A37U A45U | 0.64
132 | A37U A45U A65G | ≤ 0.5
133 | A37U A45U G68U | ≤ 0.5
134 | A37U A57C | 0.578
135 | A37U A57G | 0.648
136 | A37U A57U A65C G68A | 0.561
137 | A37U A65G | 0.651
138 | A37U A65G C66A | ≤ 0.5
139 | A37U C46A | 0.816
140 | A37U C49A C66U | ≤ 0.5
141 | A37U C49U | 0.68
142 | A37U C49U U64C | 0.545
143 | A37U C55U A65U | ≤ 0.5
144 | A37U C60U C62G U64A A69U | ≤ 0.5

Row | Variant | yeast fitness
145 | A37U C61A G67C | 0.507
146 | A37U C61U | 0.771
147 | A37U C62A | 0.523
148 | A37U C66U | 0.627
149 | A37U G38C | 0.557
150 | A37U G38C A65C | ≤ 0.5
151 | A37U G38C C61U | ≤ 0.5
152 | A37U G38C G63A | ≤ 0.5
153 | A37U G39C G48A U53G | ≤ 0.5
154 | A37U G41C | 0.68
155 | A37U G41C C46G | ≤ 0.5
156 | A37U G44A A57C C61G | 0.625
157 | A37U G44A C66U | 0.535
158 | A37U G48A C61U | 0.531
159 | A37U G48C | 0.674
160 | A37U G48C A70U | 0.547
161 | A37U G50A A69U | 0.805
162 | A37U G52A | 0.534
163 | A37U G52A U54C G56C A57G | ≤ 0.5
164 | A37U G56C | 0.528
165 | A37U G63C | 0.591
166 | A37U G68C | 0.837
167 | A37U U47A | 0.796
